Measured values reported in ChEMBL document CHEMBL5260806, “Hydrogen peroxide activated quinone methide precursors with enhanced DNA cross-linking capability and cytotoxicity towards cancer cells” (Eur J Med Chem, 2017).
The source made the active and inactive calls. The rule behind the calls is not given here.

Legend:
DNA [1] = experiment: Induction of [32P]-labeled 49-mer oligonucleotide duplex DNA 25 (unknown origin) interstrand cross-linking at 2 mM for 48 hrs in presence of 2mM H2O2 by PAGE; type: functional
786-0 = experiment: Anticancer activity against human 786-0 cells assessed inhibition of cell growth after 48 hrs by CellTiter-Glo luminescent assay; type: functional, cell-based; conditions: 786-0, 48 h
Summary of the method: (§1)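 Renal lines grown in RPMI 1640 with 5% FBS and 2 mM L-glutamine, plated at 5,000–10,000 cells/well in 384-well plates and held 2–3 h at 37 °C, 5% CO2. Compounds were made as 20 mM DMSO stocks, given as ten 2-fold serial dilutions diluted 1:100 into cells, and incubated 48 h. Read-out was CellTiter-Glo luminescence after 10 min at room temperature.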

A498 = experiment: Anticancer activity against human A498 cells assessed inhibition of cell growth after 48 hrs by CellTiter-Glo luminescent assay; type: functional, cell-based; conditions: A498, 48 h
Summary of the method: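 Human tumour cells kept in RPMI 1640 with 5% FBS and 2 mM L-glutamine, seeded at 5,000–10,000 cells/well and left 2–3 h at 37°C, 5% CO2. Drugs taken from 20 mM DMSO stocks, serially halved ten times in DMSO, then added at 1:100 dilution. Cells exposed for 48 h at 37°C. Viability read by CellTiter-Glo luminescence after 10 min at room temperature.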

SN12C = experiment: Anticancer activity against human SN12C cells assessed inhibition of cell growth after 48 hrs by CellTiter-Glo luminescent assay; type: functional, cell-based
Summary of the method: (§2)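 Renal lines grown in RPMI 1640 with 5% FBS and 2 mM L-glutamine, seeded into 384-well plates at 5,000–10,000 cells/well, held 2–3 h at 37 °C, 5% CO2. DMSO stocks (20 mM) serially halved ten times and added at 1:100. Cells exposed 48 h at 37 °C; CellTiter-Glo added, 10 min at room temperature, luminescence read.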

[2] = Anticancer activity against human CLL cells assessed as reduction in cell viability incubated for 24 hrs by Annexin/PI staining based fluorescence assay; type: functional
Summary of the method: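 CLL lymphocytes were taken from patients' peripheral blood (n=3) by Ficoll-Hypaque, suspended in 10% autologous plasma in RPMI, and exposed to 1, 5, 10, 20, 50 and 100 µM. Viability was measured by annexin V/propidium iodide binding. IC50 comes from one representative patient.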

ACHN = experiment: Anticancer activity against human ACHN cells assessed inhibition of cell growth after 48 hrs by CellTiter-Glo luminescent assay; type: functional, cell-based; summary of the method: as §1
UO-31 = experiment: Anticancer activity against human UO-31 cells assessed inhibition of cell growth after 48 hrs by CellTiter-Glo luminescent assay; type: functional, cell-based; conditions: UO-31, 48 h; summary of the method: as §2
DNA [3] = experiment: Induction of [32P]-labeled 49-mer oligonucleotide duplex DNA 25 (unknown origin) interstrand cross-linking at 2 mM for 24 hrs without H2O2 by PAGE; type: functional
CLL cell [4] = experiment: Induction of DNA damage in chronic lymphocytic leukemia patient lymphocytes assessed as apoptosis rate at 10 uM after 24 hrs by annexin/PI staining based flow cytometry; type: functional; conditions: Homo sapiens
TK-10 = experiment: Anticancer activity against human TK-10 cells assessed inhibition of cell growth after 48 hrs by CellTiter-Glo luminescent assay; type: functional, cell-based; conditions: TK-10, 48 h; summary of the method: as §2
MDA-MB-468 = experiment: Anticancer activity against human MDA-MB-468 cells assessed inhibition of cell growth after 48 hrs by CellTiter-Glo luminescent assay; type: functional, cell-based; conditions: MDA-MB-468, 48 h
Summary of the method: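 Cells grown in RPMI 1640 with 5% fetal bovine serum and 2 mM L-glutamine, seeded at 5,000–10,000 cells/well in 384-well plates, preincubated 2–3 h at 37°C, 5% CO2. DMSO stocks (20 mM) serially diluted 2-fold ten times, then added at 1:100. Exposure 48 h at 37°C. Viability read by CellTiter-Glo luminescence after 10 min at room temperature; IC50 derived.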

CLL cell [5] = experiment: Induction of DNA damage in chronic lymphocytic leukemia patient lymphocytes assessed as gamma-H2Ax phosphorylation at Ser139 residue at 10 uM after 24 hrs by FITC-staining based flow cytometry; type: functional; conditions: Homo sapiens
Summary of the method: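 Patient CLL lymphocytes, Ficoll-hypaque isolated, in RPMI with 10% autologous plasma, untreated or exposed to 10 µM for 24 h. Cells washed in PBS, fixed in ice-cold 70% ethanol and held at −20 °C. Then permeabilised, stained with FITC anti-H2AX Ser139 antibody and read by flow cytometry.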

DNA [6] = experiment: Potentiation of H2O2 induced [32P]-labeled 49-mer oligonucleotide duplex DNA 25 (unknown origin) interstrand cross-linking at pH 8 in phosphate buffer solution assessed as rate constant and measured for 24 hrs by PAGE analysis; type: functional
[7] = Toxicity in healthy human lymphocytes assessed as reduction in cell viability at 10 uM after 24 hrs by Annexin/PI staining based fluorescence assay; conditions: lymphocyte
Summary of the method: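 Normal donor lymphocytes (n=2) isolated from peripheral blood by Ficoll-hypaque, in RPMI with 10% autologous plasma. Exposed to 10 µM for 24 h; % viable cells by annexin/PI binding.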

DNA [8] = experiment: Induction of [32P]-labeled 49-mer oligonucleotide duplex DNA 25 (unknown origin) interstrand cross-linking assessed as increase in cross linking with increase of pH from 2 to 9 at 2 mM for 24 hrs in presence of H2O2 by PAGE analysis; type: functional
CAKI-1 = experiment: Anticancer activity against human CAKI-1 cells assessed inhibition of cell growth after 48 hrs by CellTiter-Glo luminescent assay; type: functional, cell-based; conditions: CAKI-1, 48 h; summary of the method: as §1

Row | SMILES | Activity (DNA [1]) [%] | IC50 (786-0) [µM] | IC50 (A498) [µM] | IC50 (SN12C) [µM] | IC50 [2] [µM] | IC50 (ACHN) [µM] | IC50 (UO-31) [µM] | Activity (DNA [3]) [%] | Activity (CLL cell [4]) | IC50 (TK-10) [µM] | IC50 (MDA-MB-468) [µM] | Activity (CLL cell [5]) | Ka (DNA [6]) [s⁻¹] | Activity [7] | Activity (DNA [8]) | IC50 (CAKI-1) [µM]
1 | COc1cc(OC)c(CBr)c(B2OC(C)(C)C(C)(C)O2)c1CBr | 20 |  |  |  |  |  |  |  |  |  |  |  |  |  |  | 
2 | O=C(O)CCCc1ccc(N(CCCl)CCCl)cc1 [CHLORAMBUCIL] |  | 55.5 | 280 | 135 | 98 | 133 | 40.7 |  |  |  |  |  |  |  |  | 
3 | CC(=O)OCc1cccc(COC(C)=O)c1B1OC(C)(C)C(C)(C)O1 | 20 |  |  |  |  |  |  | 0 |  |  |  |  |  |  |  | 
4 | CC1(C)OB(c2c(CBr)cccc2CBr)OC1(C)C | 22 | 20.3 | 33.3 | 27 | 48.3 | 26.9 | 25.3 | 0 | Active | 21.4 | 12 | Active | 8.8e-05 | Non-Toxic |  | 
5 | COc1c(CBr)c(B2OC(C)(C)C(C)(C)O2)c(CBr)c(OC)c1OC | 0 |  |  |  |  |  |  | 0 |  |  |  |  |  |  | inactive | 
6 | COc1cc(COC(C)=O)c(B2OC(C)(C)C(C)(C)O2)c(COC(C)=O)c1 | 26 |  |  |  |  |  |  | 0 |  |  |  |  |  |  |  | 
7 | CC(=O)OCc1cc(O)cc(COC(C)=O)c1B1OC(C)(C)C(C)(C)O1 | 32 |  |  |  |  |  |  | 0 |  |  |  |  |  |  |  | 
8 | CC1(C)OB(c2c(CBr)cc(O)cc2CBr)OC1(C)C | 50 | 27.8 |  | 24.4 | 20.8 | 35.7 | 19.5 | 0 | Active | 35.4 | 11 | Active | 0.000201 | Non-Toxic |  | 38.3
9 | N[C@@H](Cc1ccc(N(CCCl)CCCl)cc1)C(=O)O [MELPHALAN] |  | 19.2 | 135 | 71 | 76.9 | 52.1 | 42.9 |  |  | 54.5 |  |  |  |  |  | 
